In ChEMBL document CHEMBL1177643, “Synthesis, DNA-binding ability and anticancer activity of benzothiazole/benzoxazole-pyrrolo[2,1-c][1,4]benzodiazepine conjugates” (Bioorg Med Chem, 2010):

Legend:
[1] = test system: Calf thymus DNA; test: Binding affinity to calf thymus duplex-form DNA assessed as melting temperature at 1:5 compound/DNA ratio after 18 hrs; format: nucleic-acid assay; conditions: Bos taurus
[2] = test system: HL-60; test: Growth inhibition of human HL-60(TB) cells after 48 hrs by sulforhodamine B assay; format: functional; conditions: HL-60, 48 h
Summary of the method: (§1)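 Panel of 60 human cancer cell lines; for each compound, dose–response curves per cell line measured at a minimum of five concentrations at 10-fold dilutions. Cells exposed continuously to drug for 48 h, and growth was read out by sulforhodamine B staining.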

[3] = test system: NCI-H23; test: Growth inhibition of human NCI-H23 cells after 48 hrs by sulforhodamine B assay; format: functional; conditions: NCI-H23, 48 h; summary of the method: as §1
[4] = test system: EKVX; test: Growth inhibition of human EKVX cells after 48 hrs by sulforhodamine B assay; format: functional
Summary of the method: (§2)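 Dose–response in each cell line over at least five concentrations at 10-fold dilutions, with 48 h continuous exposure and sulforhodamine B read-out.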

[5] = test system: SK-OV-3; test: Growth inhibition of human SKOV3 cells after 48 hrs by sulforhodamine B assay; format: functional; conditions: SK-OV-3, 48 h; summary of the method: as §1
[6] = test system: UACC-62; test: Growth inhibition of human UACC62 cells after 48 hrs by sulforhodamine B assay; format: functional; conditions: UACC-62, 48 h; summary of the method: as §1
[7] = test system: RXF 393; test: Growth inhibition of human RXF393 cells after 48 hrs by sulforhodamine B assay; format: functional; conditions: RXF 393, 48 h; summary of the method: as §1
[8] = test system: DU-145; test: Growth inhibition of human DU145 cells after 48 hrs by sulforhodamine B assay; format: functional; conditions: DU-145, 48 h; summary of the method: as §2
[9] = test system: K562; test: Growth inhibition of human K562 cells after 48 hrs by sulforhodamine B assay; format: functional; conditions: K562, 48 h; summary of the method: as §1
[10] = test system: SW-620; test: Growth inhibition of human SW620 cells after 48 hrs by sulforhodamine B assay; format: functional; conditions: SW-620, 48 h; summary of the method: as §1
[11] = test system: CAKI-1; test: Growth inhibition of human Caki1 cells after 48 hrs by sulforhodamine B assay; format: functional; conditions: CAKI-1, 48 h; summary of the method: as §2
[12] = test system: HOP-62; test: Growth inhibition of human HOP62 cells after 48 hrs by sulforhodamine B assay; format: functional; conditions: HOP-62, 48 h; summary of the method: as §1
[13] = test system: SF-295; test: Growth inhibition of human SF295 cells after 48 hrs by sulforhodamine B assay; format: functional; conditions: SF-295, 48 h; summary of the method: as §1
[14] = test system: M14; test: Growth inhibition of human M14 cells after 48 hrs by sulforhodamine B assay; format: functional; conditions: M14, 48 h; summary of the method: as §1
[15] = test system: NCI-H522; test: Growth inhibition of human NCI-H522 cells after 48 hrs by sulforhodamine B assay; format: functional; conditions: NCI-H522, 48 h; summary of the method: as §1
[16] = test system: SK-MEL-5; test: Growth inhibition of human SK-MEL-5 cells after 48 hrs by sulforhodamine B assay; format: functional; conditions: SK-MEL-5, 48 h; summary of the method: as §1
[17] = test system: OVCAR-4; test: Growth inhibition of human OVCAR4 cells after 48 hrs by sulforhodamine B assay; format: functional; conditions: OVCAR-4, 48 h; summary of the method: as §1
[18] = test system: MCF7; test: Growth inhibition of human MCF7 cells after 48 hrs by sulforhodamine B assay; format: functional; conditions: MCF7, 48 h; summary of the method: as §1
[19] = test system: 786-0; test: Growth inhibition of human 786-0 cells after 48 hrs by sulforhodamine B assay; format: functional; conditions: 786-0, 48 h; summary of the method: as §2
[20] = test system: MOLT-4; test: Growth inhibition of human MOLT4 cells after 48 hrs by sulforhodamine B assay; format: functional; conditions: MOLT-4, 48 h; summary of the method: as §1
[21] = test system: U-251; test: Growth inhibition of human U251 cells after 48 hrs by sulforhodamine B assay; format: functional; conditions: U-251, 48 h; summary of the method: as §1
[22] = test system: NCI-H460; test: Growth inhibition of human NCI-H460 cells after 48 hrs by sulforhodamine B assay; format: functional; conditions: NCI-H460, 48 h; summary of the method: as §1
[23] = test system: CCRF-CEM; test: Growth inhibition of human CCRF-CEM cells after 48 hrs by sulforhodamine B assay; format: functional; summary of the method: as §2
[24] = Growth inhibition of human […] cells after 48 hrs by sulforhodamine B assay; format: functional; summary of the method: as §1
[25] = test system: UO-31; test: Growth inhibition of human UO31 cells after 48 hrs by sulforhodamine B assay; format: functional; conditions: UO-31, 48 h; summary of the method: as §1
[26] = test system: COLO 205; test: Growth inhibition of human COLO205 cells after 48 hrs by sulforhodamine B assay; format: functional; conditions: COLO 205, 48 h; summary of the method: as §2
[27] = test system: A498; test: Growth inhibition of human A498 cells after 48 hrs by sulforhodamine B assay; format: functional; conditions: A498, 48 h; summary of the method: as §2
[28] = test system: TK-10; test: Growth inhibition of human TK10 cells after 48 hrs by sulforhodamine B assay; format: functional; conditions: TK-10, 48 h; summary of the method: as §1
[29] = test system: NCI/ADR-RES; test: Growth inhibition of human NCI/ADR-RES cells after 48 hrs by sulforhodamine B assay; format: functional; summary of the method: as §1
[30] = test system: ACHN; test: Growth inhibition of human ACHN cells after 48 hrs by sulforhodamine B assay; format: functional; summary of the method: as §2
[31] = test system: PC-3; test: Growth inhibition of human PC3 cells after 48 hrs by sulforhodamine B assay; format: functional; conditions: PC-3, 48 h; summary of the method: as §1
[32] = test system: UACC-257; test: Growth inhibition of human UACC257 cells after 48 hrs by sulforhodamine B assay; format: functional; conditions: UACC-257, 48 h; summary of the method: as §1
[33] = test system: T47D; test: Growth inhibition of human T47D cells after 48 hrs by sulforhodamine B assay; format: functional; summary of the method: as §1
[34] = test system: OVCAR-5; test: Growth inhibition of human OVCAR5 cells after 48 hrs by sulforhodamine B assay; format: functional; conditions: OVCAR-5, 48 h; summary of the method: as §1
[35] = test system: SK-MEL-28; test: Growth inhibition of human SK-MEL-28 cells after 48 hrs by sulforhodamine B assay; format: functional; conditions: SK-MEL-28, 48 h; summary of the method: as §1
[36] = test system: HCT-15; test: Growth inhibition of human HCT15 cells after 48 hrs by sulforhodamine B assay; format: functional; conditions: HCT-15, 48 h; summary of the method: as §1
[37] = test system: LOX IMVI; test: Growth inhibition of human LOXIMVI cells after 48 hrs by sulforhodamine B assay; format: functional; summary of the method: as §1
[38] = test system: NCI-H226; test: Growth inhibition of human NCI-H226 cells after 48 hrs by sulforhodamine B assay; format: functional; conditions: NCI-H226, 48 h; summary of the method: as §1
[39] = test system: MDA-MB-435; test: Growth inhibition of human MDA-MB-435 cells after 48 hrs by sulforhodamine B assay; format: functional; conditions: MDA-MB-435, 48 h; summary of the method: as §1
[40] = test system: KM12; test: Growth inhibition of human KM12 cells after 48 hrs by sulforhodamine B assay; format: functional; conditions: KM12, 48 h; summary of the method: as §1
[41] = test system: SF-539; test: Growth inhibition of human SF539 cells after 48 hrs by sulforhodamine B assay; format: functional; conditions: SF-539, 48 h; summary of the method: as §1
[42] = test system: Malme-3M; test: Growth inhibition of human MALME-3M cells after 48 hrs by sulforhodamine B assay; format: functional; summary of the method: as §1
[43] = test system: HCT-116; test: Growth inhibition of human HCT116 cells after 48 hrs by sulforhodamine B assay; format: functional; conditions: HCT-116, 48 h; summary of the method: as §1
[44] = test system: MDA-MB-231; test: Growth inhibition of human MDA-MB-231 cells after 48 hrs by sulforhodamine B assay; format: functional; conditions: MDA-MB-231, 48 h; summary of the method: as §1
[45] = test system: BT-549; test: Growth inhibition of human BT549 cells after 48 hrs by sulforhodamine B assay; format: functional; conditions: BT-549, 48 h; summary of the method: as §2
[46] = test system: HOP-92; test: Growth inhibition of human HOP92 cells after 48 hrs by sulforhodamine B assay; format: functional; conditions: HOP-92, 48 h; summary of the method: as §1
[47] = test system: A549; test: Growth inhibition of human A549 cells after 48 hrs by sulforhodamine B assay; format: functional; conditions: A549, 48 h; summary of the method: as §2
[48] = test system: SF-268; test: Growth inhibition of human SF268 cells after 48 hrs by sulforhodamine B assay; format: functional; conditions: SF-268, 48 h; summary of the method: as §1
[49] = test system: SN12C; test: Growth inhibition of human SN12C cells after 48 hrs by sulforhodamine B assay; format: functional; summary of the method: as §1
[50] = test system: NCI-H322M; test: Growth inhibition of human NCI-H322M cells after 48 hrs by sulforhodamine B assay; format: functional; summary of the method: as §1
[51] = test system: SNB-75; test: Growth inhibition of human SNB75 cells after 48 hrs by sulforhodamine B assay; format: functional; conditions: SNB-75, 48 h; summary of the method: as §1
[52] = test system: IGROV-1; test: Growth inhibition of human IGROV1 cells after 48 hrs by sulforhodamine B assay; format: functional; conditions: IGROV-1, 48 h; summary of the method: as §1
[53] = test system: SNB-19; test: Growth inhibition of human SNB19 cells after 48 hrs by sulforhodamine B assay; format: functional; conditions: SNB-19, 48 h; summary of the method: as §1
[54] = test system: HCC 2998; test: Growth inhibition of human HCC2998 cells after 48 hrs by sulforhodamine B assay; format: functional; conditions: HCC 2998, 48 h; summary of the method: as §1
[55] = test system: SR; test: Growth inhibition of human SR cells after 48 hrs by sulforhodamine B assay; format: functional; summary of the method: as §1
[56] = test system: SK-MEL-2; test: Growth inhibition of human SK-MEL-2 cells after 48 hrs by sulforhodamine B assay; format: functional; conditions: SK-MEL-2, 48 h; summary of the method: as §1
[57] = test system: OVCAR-8; test: Growth inhibition of human OVCAR8 cells after 48 hrs by sulforhodamine B assay; format: functional; conditions: OVCAR-8, 48 h; summary of the method: as §1
[58] = test system: OVCAR-3; test: Growth inhibition of human OVCAR-3 cells after 48 hrs by sulforhodamine B assay; format: functional; conditions: OVCAR-3, 48 h; summary of the method: as §1
[59] = test system: Hs-578T; test: Growth inhibition of human Hs 578T cells after 48 hrs by sulforhodamine B assay; format: functional; summary of the method: as §1
[60] = test system: HT-29; test: Growth inhibition of human HT-29 cells after 48 hrs by sulforhodamine B assay; format: functional; conditions: HT-29, 48 h; summary of the method: as §1

COc1cc(-c2nc3ccccc3o2)ccc1OCCCCCOc1cc2c(cc1OC)C(=O)N1CCC[C@H]1C=N2
ΔTm [1]: 4.2 °C

COc1cc2c(cc1OCCCCOc1ccc(-c3nc4ccccc4s3)cc1)N=C[C@@H]1CCCN1C2=O
GI50 [2]: 380 nM
GI50 [3]: 741 nM
GI50 [4]: 1260 nM
GI50 [5]: 1230 nM
GI50 [6]: 794 nM
GI50 [7]: 191 nM
GI50 [8]: 269 nM
GI50 [9]: 355 nM
ΔTm [1]: 0.5 °C
GI50 [10]: 427 nM
GI50 [11]: 355 nM
GI50 [12]: 407 nM
GI50 [13]: 676 nM
GI50 [14]: 537 nM
GI50 [15]: 324 nM
GI50 [16]: 347 nM
GI50 [17]: 1150 nM
GI50 [18]: 324 nM
GI50 [19]: 214 nM
GI50 [20]: 234 nM
GI50 [21]: 229 nM
GI50 [22]: 407 nM
GI50 [23]: 282 nM
GI50 [24]: 214 nM
GI50 [25]: 661 nM
GI50 [26]: 339 nM
GI50 [27]: 2040 nM
GI50 [28]: 479 nM
GI50 [29]: 1150 nM
GI50 [30]: 363 nM
GI50 [31]: 295 nM
GI50 [32]: 2190 nM
GI50 [33]: 219 nM
GI50 [34]: 331 nM
GI50 [35]: 2140 nM
GI50 [36]: 646 nM
GI50 [37]: 407 nM
GI50 [38]: 1450 nM
GI50 [39]: 447 nM
GI50 [40]: 550 nM
GI50 [41]: 347 nM
GI50 [42]: 1260 nM
GI50 [43]: 295 nM
GI50 [44]: 269 nM
GI50 [45]: 182 nM
GI50 [46]: 178 nM
GI50 [47]: 2630 nM
GI50 [48]: 661 nM
GI50 [49]: 631 nM
GI50 [50]: 2190 nM
GI50 [51]: 1070 nM
GI50 [52]: 2400 nM
GI50 [53]: 1510 nM
GI50 [54]: 363 nM
GI50 [55]: 21.9 nM
GI50 [56]: 389 nM
GI50 [57]: 759 nM
GI50 [58]: 380 nM
GI50 [59]: 501 nM
GI50 [60]: 380 nM
